Assay results reported in ChEMBL document CHEMBL4811241, “Revisiting Pyrazolo[3,4-d]pyrimidine Nucleosides as Anti-Trypanosoma cruzi and Antileishmanial Agents” (J Med Chem, 2021).
pIC50: −log10 of the molar value.

Tests used:
UGT [1] = experiment: Metabolic stability of the compound in mouse liver microsomes S9 fraction assessed as UGT-mediated metabolism by measuring parent compound remaining at 5 uM measured after 60 mins in presence of UDPGA by UPLC-MS analysis; format: ADME, subcellular; details: read-out: Stabilty
Outline: (§1)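 Compound at 5 μM with 0.5 mg/mL male mouse or pooled human liver microsomes; reaction started with 2 mM UDPGA. Sampled at 0, 15, 30 and 60 min and quenched in cold acetonitrile with internal standard. Parent remaining measured by UPLC-MS/MS (MRM) as % of the 0 min value.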

[2] = Selectivity index, ratio of LC50 for cytotoxicity against Swiss Webster mouse 2D cardiomyocytes to IC50 for antitrypanosomal activity against intracellular amastigote form of Trypanosoma cruzi Y infected in Swiss Webster mouse cardiomyocytes; format: toxicity, cell-based; details: read-out: Ratio LC50/IC50
Outline: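 Ratio of cardiac-cell CC₅₀ to Y-strain amastigote IC₅₀. Cardiac cultures were infected after 24 h plating for 24 h with bloodstream trypomastigotes (10:1 parasite/host). After washing, cells were treated 48 h at 37 °C with a serial dilution. Cells were then Giemsa-stained, with infection and parasites per cell scored in 200 cells. Two independent experiments were run in duplicate.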

UGT [3] = experiment: Metabolic stability of the compound in mouse liver microsomes S9 fraction assessed as UGT-mediated metabolism by measuring parent compound remaining at 5 uM measured after 15 mins in presence of UDPGA by UPLC-MS analysis; format: ADME, subcellular; details: read-out: Stabilty; outline: as §1
Trypanosoma cruzi [4] = experiment: Antitrypanosomal activity against nifurtimox-sensitive Trypanosoma cruzi Tulahuen CL2 infected in Swiss mouse peritoneal macrophages assessed as inhibition of parasite growth measured after 7 days by spectrophotometric analysis; format: functional, organism-based; details: Tulahuen CL2, Peritoneal macrophage, 168 h
CYP450 [5] = experiment: Metabolic stability of the compound in mouse liver microsomes S9 fraction assessed as CYP450-mediated metabolism by measuring parent compound remaining at 5 uM measured after 60 mins in presence of NADPH by UPLC-MS analysis; format: ADME, subcellular; details: read-out: Stabilty
Outline: (§2)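 Compound at 5 μM with 0.5 mg/mL male mouse or pooled human liver microsomes in potassium phosphate buffer; reaction started with 1 mM NADPH. Samples taken at 0, 15, 30 and 60 min and quenched in cold acetonitrile with internal standard. Parent remaining quantified by UPLC-MS/MS in MRM mode and given as % of the 0 min value.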

[6] = Selectivity index, ratio of CC50 for human MRC-5 SV2 cells to IC50 for antitrypanosomal activity against nifurtimox-sensitive Trypanosoma cruzi Tulahuen CL2 infected in human MRC-5 SV2 cells; format: toxicity, cell-based; details: read-out: Ratio CC50/IC50
Outline: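 Ratio of MRC-5SV2 CC50 (3-day resazurin assay) to IC50 against T. cruzi amastigotes in MRC-5SV2 cells (7-day CPRG assay).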

UGT [7] = molecular target: UGT (Homo sapiens, UniProt O60656+O75310+O75795+P06133+P0DTE4+P0DTE5+P16662+P19224+P22309+P22310+P35503+P35504+P36537+P54855+Q6UWM9+Q9BY64+Q9HAW7+Q9HAW8+Q9HAW9); experiment: Metabolic stability of the compound in human liver microsomes S9 fraction assessed as UGT-mediated metabolism by measuring parent compound remaining at 5 uM measured after 30 mins in presence of UDPGA by UPLC-MS analysis; format: ADME, subcellular; details: read-out: Stabilty; outline: as §1
CYP450 [8] = molecular target: T1, CYP450 (Homo sapiens, UniProt P04798+P05177+P05181+P08684+P10632+P10635+P11509+P11712+P13584+P20813+P20815+P20853+P24462+P24903+P33260+P33261+P51589+P78329+P98187+Q02928+Q08477+Q16678+Q16696+Q5TCH4+Q6VVX0+Q7Z449+Q8TAV3+Q96SQ9+Q9HB55); experiment: Metabolic stability of the compound in human liver microsomes S9 fraction assessed as CYP450-mediated metabolism by measuring parent compound remaining at 5 uM measured after 15 mins in presence of NADPH by UPLC-MS analysis; format: ADME, subcellular; details: read-out: Stabilty; outline: as §2
CYP450 [9] = molecular target: T1, CYP450; experiment: Metabolic stability of the compound in human liver microsomes S9 fraction assessed as CYP450-mediated metabolism by measuring parent compound remaining at 5 uM measured after 60 mins in presence of NADPH by UPLC-MS analysis; format: ADME, subcellular; details: read-out: Stabilty; outline: as §2
Trypanosoma cruzi [10] = experiment: Antitrypanosomal activity against Trypanosoma cruzi strain Y bloodstream trypomastigotes infected in Swiss Webster mouse assessed as reduction in parasitemia at 25 mg/kg, po bid for 5 days treatment started at 6 days post-infection and measured at 8 days post-infection by light microscopic analysis; format: functional; details: 48 h, time 2 day
Outline: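 Male Swiss Webster mice, 18–20 g, six per group; only mice with detectable parasitemia treated. Oral gavage for 5 consecutive days (6–10 dpi); test compound given b.i.d. in 10% Tween 80, benznidazole once daily, formulations freshly prepared. Parasitemia counted by light microscopy in 5 μL blood; mortality checked daily to 34 dpi.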

[11] = Cytotoxicity against Swiss Webster mouse 2D cardiomyocytes assessed as reduction in cell viability measured after 48 hrs by PrestoBlue assay; parameters: species or system Cardiac Muscle Cell; details: read-out: LC50
Outline: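 Mouse embryo heart cells as monolayer (2D) or 3D aggregates (25 × 10³ cells/well on 1% agarose). Uninfected cultures exposed 48 h to rising concentrations. Morphology checked by light microscopy; viability read by PrestoBlue; CC₅₀ determined.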

CYP450 [12] = experiment: Metabolic stability of the compound in mouse liver microsomes S9 fraction assessed as CYP450-mediated metabolism by measuring parent compound remaining at 5 uM measured after 15 mins in presence of NADPH by UPLC-MS analysis; format: ADME, subcellular; details: read-out: Stabilty; outline: as §2
Trypanosoma cruzi [13] = experiment: Antitrypanosomal activity against nifurtimox-sensitive Trypanosoma cruzi Tulahuen CL2 infected in Swiss mouse peritoneal macrophages assessed as inhibition of parasite growth measured after 7 days in presence of ABC transporter inhibitor, cyclosporine A by spectrophotometric analysis; format: functional, organism-based; details: Tulahuen CL2, Peritoneal macrophage, 168 h
Outline: (§3)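 Macrophage-hosted 7-day assay read with CPRG at 540 nm, with compound given together with an ABC transporter inhibitor: cyclosporine A 2 μM, probenecid 700 μM or verapamil 8 μM. IC50 from % reduction versus infected controls.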

Trypanosoma cruzi [14] = experiment: Antitrypanosomal activity against nifurtimox-sensitive Trypanosoma cruzi Tulahuen CL2 infected in Swiss mouse peritoneal macrophages assessed as inhibition of parasite growth measured after 7 days in presence of ABC transporter inhibitor, probenecid by spectrophotometric analysis; format: functional, organism-based; details: Tulahuen CL2, Peritoneal macrophage, 168 h; outline: as §3

Work on `Nc1ncnc2c1c(-c1ccc(Cl)cc1)nn2[C@@H]1O[C@H](CO)[C@@H](O)[C@H]1O` yielded a remaining at 1 h, 5 µM (UGT [1]) of 115%, a selectivity ratio [2] of over 1900 and a remaining at 0.25 h, 5 µM (UGT [3]) of 103%. It also gave a pIC50 (Trypanosoma cruzi [4]) of under 4.19, a remaining at 1 h, 5 µM (CYP450 [5]) of 108% and a selectivity ratio [6] of over 197. It also gave a remaining at 0.5 h, 5 µM (UGT [7]) of 106%, a remaining at 0.25 h, 5 µM (CYP450 [8]) of 102% and a remaining at 1 h, 5 µM (CYP450 [9]) of 101%. The inhibition in vivo at 25 mg/kg (Trypanosoma cruzi [10]) was 99%, the CC50 at 48 h [11] was 500 µM and the remaining at 0.25 h, 5 µM (CYP450 [12]) was 103%. The pIC50 (Trypanosoma cruzi [13]) was under 4.19 and the pIC50 (Trypanosoma cruzi [14]) was under 4.19.
